Test results from ChEMBL document CHEMBL1144594, “Synthesis and biological evaluation of 4-amino derivatives of benzimidazoquinoxaline, benzimidazoquinoline, and benzopyrazoloquinazoline as potent IKK inhibitors” (Bioorg Med Chem Lett, 2007).
The source made the active and inactive calls. No cut-off for these calls is given here.

Tests used:
[1] = target: T1, Inhibitor of nuclear factor kappa-B kinase subunit alpha (Homo sapiens, UniProt O15111); assay: Inhibition of IKK1
T1 sequence (O15111 whole entry): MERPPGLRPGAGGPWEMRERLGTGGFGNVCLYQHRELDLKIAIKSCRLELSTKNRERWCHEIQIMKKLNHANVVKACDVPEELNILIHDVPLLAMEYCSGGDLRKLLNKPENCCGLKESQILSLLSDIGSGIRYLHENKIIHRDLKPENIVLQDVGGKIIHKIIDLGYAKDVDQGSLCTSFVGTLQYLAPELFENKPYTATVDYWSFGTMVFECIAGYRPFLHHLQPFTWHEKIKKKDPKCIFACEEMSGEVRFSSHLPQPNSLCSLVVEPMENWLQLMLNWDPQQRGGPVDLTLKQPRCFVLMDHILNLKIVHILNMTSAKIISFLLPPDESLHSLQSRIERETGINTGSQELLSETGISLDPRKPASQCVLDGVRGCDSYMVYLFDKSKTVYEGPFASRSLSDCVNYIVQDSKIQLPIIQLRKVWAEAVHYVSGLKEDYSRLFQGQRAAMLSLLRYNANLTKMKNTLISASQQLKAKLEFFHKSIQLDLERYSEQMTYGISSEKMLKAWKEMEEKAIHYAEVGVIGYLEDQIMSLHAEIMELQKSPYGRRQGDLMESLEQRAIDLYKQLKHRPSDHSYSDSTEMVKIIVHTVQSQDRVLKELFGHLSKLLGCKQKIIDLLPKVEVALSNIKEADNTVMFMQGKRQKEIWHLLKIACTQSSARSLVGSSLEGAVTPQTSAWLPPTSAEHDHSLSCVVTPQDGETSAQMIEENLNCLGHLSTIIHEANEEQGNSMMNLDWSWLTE
In short: (§1)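 Enzyme (IKK-2 or IKK-1, typically 0.5 µg/mL final) added at 30 °C to 50 µg/mL GST-IκBα substrate and 20 µM ATP. Read-out is GST-IκBα phosphorylation. IC50 is from a single experiment.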

[2] = target: T2, Inhibitor of nuclear factor kappa-B kinase subunit beta (Homo sapiens, UniProt O14920); assay: Inhibition of IKK2; in short: as §1
T2 sequence (O14920 whole entry): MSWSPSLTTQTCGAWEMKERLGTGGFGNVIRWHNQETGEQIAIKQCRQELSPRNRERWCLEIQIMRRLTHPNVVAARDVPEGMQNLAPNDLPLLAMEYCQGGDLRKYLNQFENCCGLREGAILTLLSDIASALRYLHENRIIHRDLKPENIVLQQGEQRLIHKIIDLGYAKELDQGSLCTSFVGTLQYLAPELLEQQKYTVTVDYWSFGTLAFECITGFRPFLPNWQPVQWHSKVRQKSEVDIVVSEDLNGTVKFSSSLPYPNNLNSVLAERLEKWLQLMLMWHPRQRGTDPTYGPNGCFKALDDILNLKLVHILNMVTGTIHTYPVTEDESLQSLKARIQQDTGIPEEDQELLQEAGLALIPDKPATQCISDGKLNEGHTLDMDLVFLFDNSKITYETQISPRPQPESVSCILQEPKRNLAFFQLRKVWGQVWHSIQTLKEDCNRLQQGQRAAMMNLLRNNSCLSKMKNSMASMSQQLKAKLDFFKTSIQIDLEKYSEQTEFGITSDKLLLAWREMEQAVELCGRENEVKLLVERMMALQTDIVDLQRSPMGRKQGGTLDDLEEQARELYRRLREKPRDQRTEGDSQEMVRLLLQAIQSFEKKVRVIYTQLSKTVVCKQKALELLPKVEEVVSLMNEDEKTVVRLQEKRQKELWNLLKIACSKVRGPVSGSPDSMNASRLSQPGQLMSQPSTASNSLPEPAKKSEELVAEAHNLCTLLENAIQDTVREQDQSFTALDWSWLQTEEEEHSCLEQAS

[3] = target: T2, Inhibitor of nuclear factor kappa-B kinase subunit beta; assay: Inhibition of LPS-induced TNFalpha secretion in THP1 cells; type: functional, cell-based, THP-1
Homo sapiens = species: Homo sapiens; assay: Selectivity for human IKK2 over human IKK1
Mus musculus [4] = assay: Reduction of LPS-induced serum TNFalpha levels in BALB/c mouse at 10 mg/kg, po relative to control; type: functional; set-up: scale not given: the % may be the effect or the level left
In short: (§2)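 Female BALB/c mice, 6–8 weeks old, got inhibitor in 0.2 mL aqueous solution by oral gavage. One hour later they were challenged ip with 1 µg E. coli O111:B4 LPS in 500 µL PBS. Serum was taken 90 min after challenge and TNF-α measured by EIA. Inhibition is relative to vehicle-only LPS-challenged controls.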

Mus musculus [5] = assay: Reduction of LPS-induced serum TNFalpha levels in BALB/c mouse at 100 mg/kg, po relative to control; type: functional, organism-based; set-up: dose 100 mg/kg; in short: as §2
Mus musculus [6] = assay: Reduction of LPS-induced serum TNFalpha levels in BALB/c mouse at 30 mg/kg, po relative to control; type: functional; set-up: scale not given: the % may be the effect or the level left; in short: as §2
[7] = target: T3, Inhibitor of nuclear factor kappa-B kinase subunit epsilon (Homo sapiens) (UniProt Q14164); assay: Inhibition of IKKepsilon at 50 uM
T3 sequence (whole entry): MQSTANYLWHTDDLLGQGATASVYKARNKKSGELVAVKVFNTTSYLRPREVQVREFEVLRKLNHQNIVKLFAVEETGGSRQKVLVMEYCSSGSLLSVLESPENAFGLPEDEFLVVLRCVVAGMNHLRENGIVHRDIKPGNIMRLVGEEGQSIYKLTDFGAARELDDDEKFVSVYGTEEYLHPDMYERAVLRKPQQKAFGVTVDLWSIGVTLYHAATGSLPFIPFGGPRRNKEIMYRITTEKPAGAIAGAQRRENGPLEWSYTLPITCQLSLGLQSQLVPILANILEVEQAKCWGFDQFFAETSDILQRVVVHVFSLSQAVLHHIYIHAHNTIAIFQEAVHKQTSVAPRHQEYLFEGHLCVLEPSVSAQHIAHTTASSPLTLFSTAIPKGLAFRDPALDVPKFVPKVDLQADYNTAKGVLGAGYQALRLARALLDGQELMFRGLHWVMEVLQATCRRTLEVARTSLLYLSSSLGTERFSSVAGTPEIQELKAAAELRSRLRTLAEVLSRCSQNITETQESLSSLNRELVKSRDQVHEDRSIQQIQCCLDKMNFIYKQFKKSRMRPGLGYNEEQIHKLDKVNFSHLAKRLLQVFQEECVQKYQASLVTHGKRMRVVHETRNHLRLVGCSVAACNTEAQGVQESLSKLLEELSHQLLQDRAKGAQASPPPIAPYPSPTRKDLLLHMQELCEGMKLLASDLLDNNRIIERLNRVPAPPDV

[8] = target: T4, Tyrosine-protein kinase ITK/TSK (Homo sapiens) (UniProt Q08881); assay: Inhibition of EMT at 50 uM
T4 sequence (whole entry): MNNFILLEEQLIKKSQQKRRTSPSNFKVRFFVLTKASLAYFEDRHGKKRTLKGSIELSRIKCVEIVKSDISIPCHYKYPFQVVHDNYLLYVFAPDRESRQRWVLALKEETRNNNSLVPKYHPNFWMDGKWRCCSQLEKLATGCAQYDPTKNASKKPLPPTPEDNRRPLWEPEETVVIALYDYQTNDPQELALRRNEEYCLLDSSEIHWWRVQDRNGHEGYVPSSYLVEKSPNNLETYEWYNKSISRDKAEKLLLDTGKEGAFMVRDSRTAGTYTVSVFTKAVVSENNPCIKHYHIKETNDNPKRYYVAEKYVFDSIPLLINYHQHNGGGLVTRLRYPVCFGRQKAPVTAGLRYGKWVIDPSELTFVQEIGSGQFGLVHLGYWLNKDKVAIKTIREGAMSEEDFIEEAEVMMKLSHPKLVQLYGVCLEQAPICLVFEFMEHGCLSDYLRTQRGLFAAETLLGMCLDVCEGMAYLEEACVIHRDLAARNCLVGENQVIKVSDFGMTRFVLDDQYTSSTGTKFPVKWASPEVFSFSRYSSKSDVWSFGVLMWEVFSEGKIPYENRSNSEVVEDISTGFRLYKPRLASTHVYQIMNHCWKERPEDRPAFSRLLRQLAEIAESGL

[9] = target: Tyrosine-protein kinase Lck (Homo sapiens) (UniProt P06239); assay: Inhibition of LCK at 50 uM
Tyrosine-protein kinase Lck (Homo sapiens), sequence (P06239 2-509 limits assumed): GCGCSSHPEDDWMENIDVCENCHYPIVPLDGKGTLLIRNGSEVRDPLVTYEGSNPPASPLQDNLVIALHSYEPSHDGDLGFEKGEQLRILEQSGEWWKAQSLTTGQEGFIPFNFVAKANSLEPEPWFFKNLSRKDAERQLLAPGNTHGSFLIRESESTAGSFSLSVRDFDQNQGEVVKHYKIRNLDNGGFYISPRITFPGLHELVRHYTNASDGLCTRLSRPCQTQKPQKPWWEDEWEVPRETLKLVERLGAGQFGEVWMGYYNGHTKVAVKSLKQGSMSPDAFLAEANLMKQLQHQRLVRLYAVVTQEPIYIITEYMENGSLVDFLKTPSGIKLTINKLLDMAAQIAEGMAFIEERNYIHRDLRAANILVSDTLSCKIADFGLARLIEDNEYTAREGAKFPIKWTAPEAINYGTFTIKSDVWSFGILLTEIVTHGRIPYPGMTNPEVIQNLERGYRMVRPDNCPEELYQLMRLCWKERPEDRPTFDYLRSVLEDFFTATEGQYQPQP

Row | SMILES | IC50 [1] [nM] | IC50 [2] [nM] | IC50 [3] [nM] | other results
1 | Cn1cnc2c(NCCN)nc3cc4ccccc4cc3c21 | 1600 | 58 | 5900 | –
2 | CNc1nc2cc3ccccc3cc2c2c(C)cnn12 | – | 11 | 8300 | –
3 | CNc1nc2cc3ccccc3cc2n2c(C)cnc12 | – | 18 | 340 | Ratio IC50 (Homo sapiens): 13; Activity (Mus musculus [4]): 50%
4 | Cc1ccc2nc(NCCN)c3ncc(C)n3c2c1.Cl | – | – | – | Activity (Mus musculus [5]): Active; Activity (Mus musculus [6]): 50%
5 | CNCCNc1nc2cc3ccccc3cc2c2c(C)cnn12 | – | 35 | 1500 | –
6 | CNCCNc1nc2cc3ccccc3cc2n2c(C)cnc12 | 390 | 23 | 1000 | Activity (Mus musculus [5]): Active; Activity [7]: inactive; Activity [8]: inactive; Activity [9]: inactive
7 | CNc1nc2cc3ccccc3cc2c2c1ncn2C | 990 | – | 950 | –
8 | Cc1cnc2c(NCCN3CCCCC3)nc3cc4ccccc4cc3n12 | – | 46 | 600 | –
9 | Cc1cnc2c(NCCO)nc3cc4ccccc4cc3n12 | 870 | 18 | 1400 | Ratio IC50 (Homo sapiens): 48
